Test results from ChEMBL document CHEMBL1933017, “Synthesis and biological evaluation of some thiazolidinones as antimicrobial agents” (2012).
In brackets after ≈: the same amount, converted by molar mass.

Experiments:
Aspergillus niger [1] = assay: Antifungal activity against Aspergillus niger after 48 hrs by agar streak dilution method; assay type: functional
Method in brief: (§1)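 Fungal MIC by agar streak dilution on Sabouraud dextrose agar, poured 4–5 mm deep. Compound from a DMSO stock (100 μg/mL) was incorporated at serial concentrations of 3.12–100 µg/mL. Plates were inoculated with about 10⁵ CFU/mL of suspension and incubated at (37 ± 1) °C for 48 h. Each value is the mean of three independent experiments.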

Proteus vulgaris [2] = assay: Antibacterial activity against Proteus vulgaris after 24 hrs by agar streak dilution method; assay type: functional
Method in brief: (§2)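 MIC by agar streak dilution. Graded amounts of DMSO stock (100 μg/mL) were mixed into molten sterile nutrient agar and poured 4–5 mm deep. Serial concentrations spanned 3.12–100 µg/mL. Plates were inoculated with about 10⁵ CFU/mL of bacterial suspension and incubated at (37 ± 1) °C for 24 h. Each value is the mean of three independent experiments.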

Escherichia coli [3] = assay: Antibacterial activity against Escherichia coli after 24 hrs by agar streak dilution method; assay type: functional; method in brief: as §2
Aspergillus fumigatus [4] = assay: Antifungal activity against Aspergillus fumigatus at 100 ug/disc after 24 hrs by disc diffusion method; assay type: functional; details: read-out: DIZ
Method in brief: (§3)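 Paper disc diffusion on autoclaved Mueller-Hinton agar poured 5 mm deep. Agar was swab-inoculated with 10⁵ CFU/mL suspension (0.5 McFarland). Discs 6.25 mm across were soaked in compound solution in DMSO (3.12–100 µg/mL) and plates incubated 24 h at (37 ± 1) °C. Read-out was inhibition zone (mm). DMSO control disc; ciprofloxacin or ketoconazole reference, 100 µg/disc. Mean of three independent experiments.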

Bacillus cereus [5] = assay: Antibacterial activity against Bacillus cereus after 24 hrs by agar streak dilution method; assay type: functional; method in brief: as §2
Pseudomonas aeruginosa [6] = assay: Antibacterial activity against Pseudomonas aeruginosa at 100 ug/disc after 24 hrs by disc diffusion method; assay type: functional; details: read-out: DIZ; method in brief: as §3
Escherichia coli [7] = assay: Antibacterial activity against Escherichia coli at 100 ug/disc after 24 hrs by disc diffusion method; assay type: functional; details: read-out: DIZ; method in brief: as §3
Proteus vulgaris [8] = assay: Antibacterial activity against Proteus vulgaris at 100 ug/disc after 24 hrs by disc diffusion method; assay type: functional; details: read-out: DIZ; method in brief: as §3
Klebsiella pneumoniae [9] = assay: Antibacterial activity against Klebsiella pneumoniae […] after 24 hrs by agar streak dilution method; assay type: functional
Shigella flexneri [10] = assay: Antibacterial activity against Shigella flexneri after 24 hrs by agar streak dilution method; assay type: functional; method in brief: as §2
Salmonella typhi [11] = assay: Antibacterial activity against Salmonella Typhi at 100 ug/disc after 24 hrs by disc diffusion method; assay type: functional, Salmonella enterica subsp. enterica serovar Typhi; details: Salmonella enterica, read-out: DIZ
Method in brief: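 Paper disc diffusion on Mueller-Hinton agar poured 5 mm deep; 10⁵ CFU/mL suspension (0.5 McFarland) swabbed over surface. 6.25 mm filter paper discs soaked in compound in DMSO, incubated 24 h at (37 ± 1) °C; inhibition zone diameter in mm. DMSO disc as blank; ciprofloxacin 100 µg/disc as reference. Mean of three independent experiments.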

Aspergillus fumigatus [12] = assay: Antifungal activity against Aspergillus fumigatus after 48 hrs by agar streak dilution method; assay type: functional; method in brief: as §1
Aspergillus niger [13] = assay: Antifungal activity against Aspergillus niger at 100 ug/disc after 24 hrs by disc diffusion method; assay type: functional; details: read-out: DIZ; method in brief: as §3
Aspergillus clavatus [14] = assay: Antifungal activity against Aspergillus clavatus at 100 ug/disc after 24 hrs by disc diffusion method; assay type: functional; details: read-out: DIZ; method in brief: as §3
Staphylococcus aureus [15] = assay: Antibacterial activity against Staphylococcus aureus after 24 hrs by agar streak dilution method; assay type: functional; method in brief: as §2
Klebsiella pneumoniae [16] = assay: Antibacterial activity against Klebsiella pneumoniae at 100 ug/disc after 24 hrs by disc diffusion method; assay type: functional; details: read-out: DIZ; method in brief: as §3
Bacillus cereus [17] = assay: Antibacterial activity against Bacillus cereus at 100 ug/disc after 24 hrs by disc diffusion method; assay type: functional; details: read-out: DIZ; method in brief: as §3
Candida albicans [18] = assay: Antifungal activity against Candida albicans at 100 ug/disc after 24 hrs by disc diffusion method; assay type: functional; details: read-out: DIZ; method in brief: as §3
Aspergillus clavatus [19] = assay: Antifungal activity against Aspergillus clavatus after 48 hrs by agar streak dilution method; assay type: functional; method in brief: as §1
Pseudomonas aeruginosa [20] = assay: Antibacterial activity against Pseudomonas aeruginosa […] after 24 hrs by agar streak dilution method; assay type: functional
Candida albicans [21] = assay: Antifungal activity against Candida albicans after 48 hrs by agar streak dilution method; assay type: functional; method in brief: as §1
Staphylococcus aureus [22] = assay: Antibacterial activity against Staphylococcus aureus at 100 ug/disc after 24 hrs by disc diffusion method; assay type: functional; details: read-out: DIZ; method in brief: as §3
Shigella flexneri [23] = assay: Antibacterial activity against Shigella flexneri at 100 ug/disc after 24 hrs by disc diffusion method; assay type: functional; details: read-out: DIZ; method in brief: as §3
Salmonella typhi [24] = assay: Antibacterial activity against Salmonella Typhi after 24 hrs by agar streak dilution method; assay type: functional, Salmonella enterica subsp. enterica serovar Typhi; details: Salmonella enterica
Method in brief: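 Agar streak dilution: DMSO stock (100 µg/mL) graded into molten sterile nutrient agar, poured 4–5 mm deep and solidified. Plates carry serial dilutions spanning 3.12–100 µg/mL. Applied ~10⁵ CFU/mL suspension, then incubated 24 h at (37 ± 1) °C. MIC read as the lowest inhibitory concentration; each value is the mean of three independent experiments.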

| SMILES | MIC (Aspergillus niger [1]) | MIC (Proteus vulgaris [2]) | MIC (Escherichia coli [3]) | zone of inhibition at 100 µg/disc (Aspergillus fumigatus [4]) | MIC (Bacillus cereus [5]) | zone of inhibition at 100 µg/disc (Pseudomonas aeruginosa [6]) | zone of inhibition at 100 µg/disc (Escherichia coli [7]) | zone of inhibition at 100 µg/disc (Proteus vulgaris [8]) | MIC (Klebsiella pneumoniae [9]) | MIC (Shigella flexneri [10]) | zone of inhibition at 100 µg/disc (Salmonella typhi [11]) | MIC (Aspergillus fumigatus [12]) | zone of inhibition at 100 µg/disc (Aspergillus niger [13]) | zone of inhibition at 100 µg/disc (Aspergillus clavatus [14]) | MIC (Staphylococcus aureus [15]) | zone of inhibition at 100 µg/disc (Klebsiella pneumoniae [16]) | zone of inhibition at 100 µg/disc (Bacillus cereus [17]) | zone of inhibition at 100 µg/disc (Candida albicans [18]) | MIC (Aspergillus clavatus [19]) | MIC (Pseudomonas aeruginosa [20]) | further results |
| --- | --- | --- | --- | --- | --- | --- | --- | --- | --- | --- | --- | --- | --- | --- | --- | --- | --- | --- | --- | --- | --- |
| CCN1CCN(CC2SC(c3ccccc3Br)N(c3ccc(Nc4nc(Oc5cc(=O)n(C)c6ccccc56)nc(N(C)C)n4)cc3)C2=O)CC1 (centres undefined) | 100 µg/mL (≈ 130 µM) | 100 µg/mL (≈ 130 µM) | 100 µg/mL (≈ 130 µM) | < 10 mm | 100 µg/mL (≈ 130 µM) | 14 mm | < 10 mm | 15 mm | 100 µg/mL (≈ 130 µM) | 100 µg/mL (≈ 130 µM) | 12 mm | 100 µg/mL (≈ 130 µM) | < 10 mm | 13 mm | 100 µg/mL (≈ 130 µM) | 12 mm | 13 mm | < 10 mm | 100 µg/mL (≈ 130 µM) | 100 µg/mL (≈ 130 µM) | MIC (Candida albicans [21]): 100 µg/mL (≈ 130 µM); zone of inhibition at 100 µg/disc (Staphylococcus aureus [22]): < 10 mm; zone of inhibition at 100 µg/disc (Shigella flexneri [23]): 11 mm; MIC (Salmonella typhi [24]): 100 µg/mL (≈ 130 µM) |
| CCN1CCN(CC2SC(c3ccccc3C(=O)O)N(c3ccc(Nc4nc(Oc5cc(=O)n(C)c6ccccc56)nc(N(C)C)n4)cc3)C2=O)CC1 (centres undefined) | 100 µg/mL (≈ 136 µM) | 100 µg/mL (≈ 136 µM) | 50 µg/mL (≈ 67.9 µM) | 11 mm | 50 µg/mL (≈ 67.9 µM) | 13 mm | 18 mm | 12 mm | 50 µg/mL (≈ 67.9 µM) | 100 µg/mL (≈ 136 µM) | 13 mm | 100 µg/mL (≈ 136 µM) | 15 mm | 17 mm | 100 µg/mL (≈ 136 µM) | 16 mm | 21 mm | 17 mm | 100 µg/mL (≈ 136 µM) | 100 µg/mL (≈ 136 µM) | MIC (Candida albicans [21]): 100 µg/mL (≈ 136 µM); zone of inhibition at 100 µg/disc (Staphylococcus aureus [22]): 21 mm; zone of inhibition at 100 µg/disc (Shigella flexneri [23]): 15 mm; MIC (Salmonella typhi [24]): 100 µg/mL (≈ 136 µM) |
| CCN1CCN(CC2SC(c3ccc(C(=O)O)cc3)N(c3ccc(Nc4nc(Oc5cc(=O)n(C)c6ccccc56)nc(N(C)C)n4)cc3)C2=O)CC1 (centres undefined) | 25 µg/mL (≈ 34 µM) | 12.5 µg/mL (≈ 17 µM) | 6.25 µg/mL (≈ 8.49 µM) | 20 mm | 12.5 µg/mL (≈ 17 µM) | 22 mm | 27 mm | 25 mm | 12.5 µg/mL (≈ 17 µM) | 6.25 µg/mL (≈ 8.49 µM) | 22 mm | 50 µg/mL (≈ 67.9 µM) | 27 mm | 23 mm | 25 µg/mL (≈ 34 µM) | 26 mm | 23 mm | 25 mm | 50 µg/mL (≈ 67.9 µM) | 25 µg/mL (≈ 34 µM) | MIC (Candida albicans [21]): 100 µg/mL (≈ 136 µM); zone of inhibition at 100 µg/disc (Staphylococcus aureus [22]): 26 mm; zone of inhibition at 100 µg/disc (Shigella flexneri [23]): 27 mm; MIC (Salmonella typhi [24]): 50 µg/mL (≈ 67.9 µM) |
| CCN1CCN(CC2SC(c3ccc(OC)cc3)N(c3ccc(Nc4nc(Oc5cc(=O)n(C)c6ccccc56)nc(N(C)C)n4)cc3)C2=O)CC1 (centres undefined) | 12.5 µg/mL (≈ 17.3 µM) | 50 µg/mL (≈ 69.3 µM) | 6.25 µg/mL (≈ 8.66 µM) | 27 mm | 6.25 µg/mL (≈ 8.66 µM) | 25 mm | 27 mm | 21 mm | 25 µg/mL (≈ 34.6 µM) | 6.25 µg/mL (≈ 8.66 µM) | 26 mm | 12.5 µg/mL (≈ 17.3 µM) | 25 mm | 24 mm | 6.25 µg/mL (≈ 8.66 µM) | 25 mm | 27 mm | 26 mm | 12.5 µg/mL (≈ 17.3 µM) | 12.5 µg/mL (≈ 17.3 µM) | MIC (Candida albicans [21]): 12.5 µg/mL (≈ 17.3 µM); zone of inhibition at 100 µg/disc (Staphylococcus aureus [22]): 28 mm; zone of inhibition at 100 µg/disc (Shigella flexneri [23]): 26 mm; MIC (Salmonella typhi [24]): 6.25 µg/mL (≈ 8.66 µM) |
| CCN1CCN(CC2SC(c3ccc(OC)c(OC)c3)N(c3ccc(Nc4nc(Oc5cc(=O)n(C)c6ccccc56)nc(N(C)C)n4)cc3)C2=O)CC1 (centres undefined) | 100 µg/mL (≈ 133 µM) | 50 µg/mL (≈ 66.5 µM) | 25 µg/mL (≈ 33.2 µM) | 26 mm | 12.5 µg/mL (≈ 16.6 µM) | 24 mm | 24 mm | 23 mm | 50 µg/mL (≈ 66.5 µM) | 50 µg/mL (≈ 66.5 µM) | 25 mm | 25 µg/mL (≈ 33.2 µM) | 21 mm | 24 mm | 25 µg/mL (≈ 33.2 µM) | 23 mm | 24 mm | 23 mm | 50 µg/mL (≈ 66.5 µM) | 12.5 µg/mL (≈ 16.6 µM) | MIC (Candida albicans [21]): 50 µg/mL (≈ 66.5 µM); zone of inhibition at 100 µg/disc (Staphylococcus aureus [22]): 23 mm; zone of inhibition at 100 µg/disc (Shigella flexneri [23]): 22 mm; MIC (Salmonella typhi [24]): 25 µg/mL (≈ 33.2 µM) |
| CCN1CCN(CC2SC(c3ccc(O)cc3O)N(c3ccc(Nc4nc(Oc5cc(=O)n(C)c6ccccc56)nc(N(C)C)n4)cc3)C2=O)CC1 (centres undefined) | 100 µg/mL (≈ 138 µM) | 100 µg/mL (≈ 138 µM) | 100 µg/mL (≈ 138 µM) | 15 mm | 100 µg/mL (≈ 138 µM) | 17 mm | 15 mm | 14 mm | 100 µg/mL (≈ 138 µM) | 100 µg/mL (≈ 138 µM) | 14 mm | 100 µg/mL (≈ 138 µM) | 11 mm | 17 mm | 100 µg/mL (≈ 138 µM) | 16 mm | 17 mm | < 10 mm | 100 µg/mL (≈ 138 µM) | 100 µg/mL (≈ 138 µM) | MIC (Candida albicans [21]): 100 µg/mL (≈ 138 µM); zone of inhibition at 100 µg/disc (Staphylococcus aureus [22]): 15 mm; zone of inhibition at 100 µg/disc (Shigella flexneri [23]): 16 mm; MIC (Salmonella typhi [24]): 100 µg/mL (≈ 138 µM) |
